Results reported in ChEMBL document CHEMBL1821649, “Synthesis, characterization of some benzazoles bearing pyridine moiety: search for novel anticancer agents” (2011).

Tests used:
Format in all cases: functional
NCI-H522 = assay: Antitumor activity against human NCI-H522 cells after 48 hrs by SRB assay; details: NCI-H522, 48 h
In short: (§1)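 NCI-60 human tumour cell panel run under the National Cancer Institute Drug Evaluation Branch protocol. Compounds passing a single-dose prescreen were retested on all lines at five 10-fold dilutions. Growth was expressed as percent growth of treated cells. Response parameters were GI50 (molar concentration giving 50% growth inhibition), TGI (total growth inhibition) and LC50 (median lethal concentration).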

SK-MEL-5 = assay: Antitumor activity against human SK-MEL-5 cells after 48 hrs by SRB assay; details: SK-MEL-5, 48 h; in short: as §1
DU-145 = assay: Antitumor activity against human DU145 cells after 48 hrs by SRB assay; details: DU-145, 48 h; for CC50: read-out: LC50 (the source's name); in short: as §1
OVCAR-8 = assay: Antitumor activity against human OVCAR8 cells after 48 hrs by SRB assay; details: OVCAR-8, 48 h; in short: as §1
NCI-H23 = assay: Antitumor activity against human NCI-H23 cells after 48 hrs by SRB assay; details: NCI-H23, 48 h; in short: as §1
OVCAR-4 = assay: Antitumor activity against human OVCAR4 cells after 48 hrs by SRB assay; details: OVCAR-4, 48 h; for CC50: read-out: LC50 (the source's name); in short: as §1
T47D = assay: Antitumor activity against human T47D cells after 48 hrs by SRB assay; details: for CC50: read-out: LC50 (the source's name)
In short: (§2)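 NCI-60 human cancer cell line panel run under the NCI Drug Evaluation Branch protocol. Compounds were first screened at a single dose. Those meeting preset inhibition thresholds were retested at five 10-fold dilutions. Output was percent growth of treated cells, given as % growth inhibition. GI50, TGI and LC50 values were derived from the five-dose data.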

HCT-15 = assay: Antitumor activity against human HCT15 cells after 48 hrs by SRB assay; details: HCT-15, 48 h; for CC50: read-out: LC50 (the source's name); in short: as §1
KM12 = assay: Antitumor activity against human KM12 cells after 48 hrs by SRB assay; details: KM12, 48 h; for CC50: read-out: LC50 (the source's name); in short: as §1
K562 = assay: Antitumor activity against human K562 cells after 48 hrs by SRB assay; details: K562, 48 h; in short: as §1
HOP-92 = assay: Antitumor activity against human HOP92 cells after 48 hrs by SRB assay; details: HOP-92, 48 h; in short: as §1
RPMI-8226 = assay: Antitumor activity against human RPMI8226 cells after 48 hrs by SRB assay; details: RPMI-8226, 48 h; for CC50: read-out: LC50 (the source's name); in short: as §1
HCC 2998 = assay: Antitumor activity against human HCC2998 cells after 48 hrs by SRB assay; details: HCC 2998, 48 h; for CC50: read-out: LC50 (the source's name); in short: as §1
EKVX = assay: Antitumor activity against human EKVX cells after 48 hrs by SRB assay; details: for CC50: read-out: LC50 (the source's name); in short: as §1
MCF7 = assay: Antitumor activity against human MCF7 cells after 48 hrs by SRB assay; details: MCF7, 48 h; for CC50: read-out: LC50 (the source's name); in short: as §1
[1] = Antitumor activity against human Hs 578T cells after 48 hrs by SRB assay; details: for CC50: read-out: LC50 (the source's name); in short: as §1
CAKI-1 = assay: Antitumor activity against human Caki1 cells after 48 hrs by SRB assay; details: CAKI-1, 48 h; for CC50: read-out: LC50 (the source's name); in short: as §1
MDA-MB-435 = assay: Antitumor activity against human MDA-MB-435 cells after 48 hrs by SRB assay; details: MDA-MB-435, 48 h; in short: as §1
HCT-116 = assay: Antitumor activity against human HCT116 cells after 48 hrs by SRB assay; details: HCT-116, 48 h; for CC50: read-out: LC50 (the source's name); in short: as §1
ACHN = assay: Antitumor activity against human ACHN cells after 48 hrs by SRB assay; details: for CC50: read-out: LC50 (the source's name); in short: as §1
TK-10 = assay: Antitumor activity against human TK10 cells after 48 hrs by SRB assay; details: TK-10, 48 h; for CC50: read-out: LC50 (the source's name); in short: as §2
U-251 = assay: Antitumor activity against human U251 cells after 48 hrs by SRB assay; details: U-251, 48 h; for CC50: read-out: LC50 (the source's name); in short: as §2
SW-620 = assay: Antitumor activity against human SW620 cells after 48 hrs by SRB assay; details: SW-620, 48 h; for CC50: read-out: LC50 (the source's name); in short: as §2
SK-MEL-2 = assay: Antitumor activity against human SK-MEL-2 cells after 48 hrs by SRB assay; details: SK-MEL-2, 48 h; in short: as §1
PC-3 = assay: Antitumor activity against human PC3 cells after 48 hrs by SRB assay; details: PC-3, 48 h; in short: as §1

Q: For `Cc1cc2nc(-c3c(N)ncc(C#N)c3-c3ccc(Cl)cc3)[nH]c2cc1C`, which GI50 (NCI-H522) is on record?
A: 4.07 µM

Q: And the LC50 (NCI-H522)?
A: 96.5 µM

Q: And the TGI (NCI-H522)?
A: 27.9 µM

Q: And the GI50 (SK-MEL-5)?
A: 10 µM

Q: And the LC50 (SK-MEL-5)?
A: > 100 µM

Q: And the TGI (SK-MEL-5)?
A: 33.4 µM

Q: And the GI50 (DU-145)?
A: 5.68 µM

Q: What about the TGI (DU-145) of the same compound?
A: 27.1 µM

Q: What about the CC50 (DU-145) of the same compound?
A: 93.1 µM

Q: And the GI50 (OVCAR-8)?
A: 4.53 µM

Q: And the LC50 (median lethal concentration) (OVCAR-8)?
A: > 100 µM

Q: What about the TGI (OVCAR-8) of the same compound?
A: 29.6 µM

Q: What about the GI50 (NCI-H23) of the same compound?
A: 8.1 µM

Q: What about the LC50 (NCI-H23) of the same compound?
A: 99.7 µM

Q: And the TGI (NCI-H23)?
A: 30.7 µM

Q: What about the GI50 (OVCAR-4) of the same compound?
A: 4.4 µM

Q: And the TGI (OVCAR-4)?
A: 25.4 µM

Q: And the CC50 (OVCAR-4)?
A: > 100 µM

Q: And the GI50 (T47D)?
A: 4.63 µM

Q: What about the TGI (T47D) of the same compound?
A: > 100 µM

Q: What about the CC50 (T47D) of the same compound?
A: > 100 µM

Q: And the GI50 (HCT-15)?
A: 30.6 µM

Q: What about the TGI (HCT-15) of the same compound?
A: > 100 µM

Q: What about the CC50 (HCT-15) of the same compound?
A: > 100 µM

Q: What about the GI50 (KM12) of the same compound?
A: 14.8 µM

Q: What about the TGI (KM12) of the same compound?
A: > 100 µM

Q: And the CC50 (KM12)?
A: > 100 µM

Q: What about the GI50 (K562) of the same compound?
A: 31.5 µM

Q: And the LC50 (K562)?
A: > 100 µM

Q: What about the TGI (K562) of the same compound?
A: > 100 µM

Q: And the GI50 (HOP-92)?
A: 0.275 µM

Q: What about the LC50 (HOP-92) of the same compound?
A: 44.2 µM

Q: What about the TGI (HOP-92) of the same compound?
A: 5.23 µM

Q: And the GI50 (RPMI-8226)?
A: 5.55 µM

Q: And the TGI (RPMI-8226)?
A: > 100 µM

Q: And the CC50 (RPMI-8226)?
A: > 100 µM

Q: And the GI50 (HCC 2998)?
A: 20.9 µM

Q: And the TGI (HCC 2998)?
A: > 100 µM

Q: And the CC50 (HCC 2998)?
A: > 100 µM

Q: And the GI50 (EKVX)?
A: 14.4 µM

Q: And the TGI (EKVX)?
A: 76.7 µM

Q: What about the CC50 (EKVX) of the same compound?
A: > 100 µM

Q: And the GI50 (MCF7)?
A: 9.34 µM

Q: And the TGI (MCF7)?
A: > 100 µM

Q: What about the CC50 (MCF7) of the same compound?
A: > 100 µM

Q: What about the GI50 [1] of the same compound?
A: 12 µM

Q: And the TGI [1]?
A: > 100 µM

Q: What about the CC50 [1] of the same compound?
A: > 100 µM

Q: And the GI50 (CAKI-1)?
A: 12.1 µM

Q: And the TGI (CAKI-1)?
A: > 100 µM

Q: And the CC50 (CAKI-1)?
A: > 100 µM

Q: What about the GI50 (MDA-MB-435) of the same compound?
A: 2.62 µM

Q: And the LC50 (median lethal concentration) (MDA-MB-435)?
A: > 100 µM

Q: And the TGI (MDA-MB-435)?
A: > 100 µM

Q: And the GI50 (HCT-116)?
A: 3.47 µM

Q: And the TGI (HCT-116)?
A: 19.7 µM

Q: What about the CC50 (HCT-116) of the same compound?
A: 66.3 µM

Q: What about the GI50 (ACHN) of the same compound?
A: 11.1 µM

Q: And the TGI (ACHN)?
A: > 100 µM

Q: And the CC50 (ACHN)?
A: > 100 µM

Q: And the GI50 (TK-10)?
A: 4.67 µM

Q: What about the TGI (TK-10) of the same compound?
A: 21.3 µM

Q: And the CC50 (TK-10)?
A: 69.5 µM

Q: And the GI50 (U-251)?
A: 5.48 µM

Q: And the TGI (U-251)?
A: 21.4 µM

Q: And the CC50 (U-251)?
A: 66.2 µM

Q: What about the GI50 (SW-620) of the same compound?
A: 32.4 µM

Q: And the TGI (SW-620)?
A: > 100 µM

Q: What about the CC50 (SW-620) of the same compound?
A: > 100 µM

Q: What about the GI50 (SK-MEL-2) of the same compound?
A: 20.4 µM

Q: What about the LC50 (median lethal concentration) (SK-MEL-2) of the same compound?
A: > 100 µM

Q: What about the TGI (SK-MEL-2) of the same compound?
A: > 100 µM

Q: Which results are given for `COc1ccc(-c2c(C#N)cnc(N)c2-c2nc3cc(C)c(C)cc3[nH]2)cc1`?
A: LC50 (NCI-H522): > 100 µM; GI50 (SK-MEL-5): 8.78 µM; LC50 (SK-MEL-5): > 100 µM; TGI (SK-MEL-5): > 100 µM; GI50 (DU-145): 6.92 µM; TGI (DU-145): 23.8 µM; CC50 (DU-145): 61.8 µM; GI50 (OVCAR-8): 5.2 µM; LC50 (median lethal concentration) (OVCAR-8): > 100 µM; TGI (OVCAR-8): 26.8 µM; GI50 (NCI-H23): 5.37 µM; LC50 (NCI-H23): > 100 µM; TGI (NCI-H23): 33.3 µM; GI50 (OVCAR-4): 22.5 µM; TGI (OVCAR-4): > 100 µM; CC50 (OVCAR-4): > 100 µM; GI50 (T47D): 15.4 µM; TGI (T47D): > 100 µM; CC50 (T47D): > 100 µM; GI50 (HCT-15): 5.81 µM; TGI (HCT-15): > 100 µM; CC50 (HCT-15): > 100 µM; GI50 (KM12): 3.47 µM; TGI (KM12): > 100 µM; CC50 (KM12): > 100 µM; GI50 (K562): 6.03 µM; LC50 (K562): > 100 µM; TGI (K562): > 100 µM; GI50 (HOP-92): 2.65 µM; LC50 (HOP-92): > 100 µM; TGI (HOP-92): 16.3 µM; GI50 (RPMI-8226): 32.5 µM; TGI (RPMI-8226): > 100 µM; CC50 (RPMI-8226): > 100 µM; GI50 (HCC 2998): 11 µM; TGI (HCC 2998): > 100 µM; CC50 (HCC 2998): > 100 µM; GI50 (EKVX): 15.8 µM; TGI (EKVX): > 100 µM; CC50 (EKVX): > 100 µM; GI50 (PC-3): 8.86 µM; GI50 (MCF7): 6.34 µM; TGI (MCF7): > 100 µM; CC50 (MCF7): > 100 µM; GI50 [1]: 5.87 µM; TGI [1]: > 100 µM; CC50 [1]: > 100 µM; GI50 (CAKI-1): 14.6 µM; TGI (CAKI-1): > 100 µM; CC50 (CAKI-1): > 100 µM; GI50 (MDA-MB-435): 1.95 µM; LC50 (median lethal concentration) (MDA-MB-435): 100 µM; TGI (MDA-MB-435): 5.39 µM; GI50 (HCT-116): 4.63 µM; TGI (HCT-116): > 100 µM; CC50 (HCT-116): > 100 µM; GI50 (ACHN): 3.98 µM; TGI (ACHN): > 100 µM; CC50 (ACHN): > 100 µM; GI50 (TK-10): 5.94 µM; TGI (TK-10): 26.4 µM; CC50 (TK-10): 99.6 µM; GI50 (U-251): 3.65 µM; TGI (U-251): 12.7 µM; CC50 (U-251): 53.9 µM; GI50 (SW-620): 6.76 µM; TGI (SW-620): > 100 µM; CC50 (SW-620): > 100 µM; GI50 (SK-MEL-2): 10.8 µM; LC50 (median lethal concentration) (SK-MEL-2): > 100 µM; TGI (SK-MEL-2): 98 µM
